Format in all cases: functional
Holding throughout (conditions): read-out: ED50 (the source's name)

One assay has as its system P388. The assay is described as follows: Cytotoxicity against mouse P388 cells. The method, boiled down:
(§1)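 KB and P-388 cells supplied by an academic laboratory (University of Illinois at Chicago); the assay protocol itself is given only by reference to earlier work.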

The subject of another assay is A549. The assay is described as follows: Cytotoxicity against human A549 cells. The essentials:
(§2)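 Cell lines obtained from the American Type Culture Collection; the assay protocol itself is given only by reference to earlier work.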

Another assay concerns KB. Nature of the assay: Cytotoxicity against human KB cells. The essentials:
as §1

A further assay deals with HL-60. Nature of the assay: Cytotoxicity against human HL60 cells. The essentials: as §2
The test system of a further assay is HT-29. The assay is described as follows: Cytotoxicity against human HT-29 cells. The essentials: as §2

Molecules are shown by their SMILES. ≈ marks a conversion by molar mass, not a printed value. A value given as a limit tells only on which side of the number the result lay.

Turning to `C/C=C(\C)C(=O)NC(CCCO)NC(=O)/C=C/c1ccccc1` (stereo not given), the EC50 in the assay on P388 is 3.62 µg/mL (≈ 11.4 µM); in the assay on A549 it was over 50 µg/mL; in the assay on KB, over 50 µg/mL; in the assay with HL-60 it was 32.1 µg/mL (≈ 101 µM); in the assay with HT-29 it was over 50 µg/mL.
`C/C=C(\C)C(=O)N[C@@H]1CCCN1C(=O)[C@@H]1[C@@H](c2ccccc2)[C@]2(c3ccc(OC)cc3)Oc3cc(OC)cc(OC)c3[C@@]1(O)[C@@H]2O` [ELLIPTIFOLINE]: the EC50 in the assay with P388 was 3.41 µg/mL (≈ 5.42 µM); with A549, 18.9 µg/mL (≈ 30.1 µM); in the assay on KB it was over 50 µg/mL; in the assay on HL-60, over 50 µg/mL; with HT-29, over 50 µg/mL.
For the molecule `COc1ccc([C@@]23Oc4cc(OC)cc(OC)c4[C@]2(O)[C@H](O)[C@H](C(=O)O)[C@H]3c2ccccc2)cc1` [ROCAGLOIC ACID], the EC50 was determined as 0.0012 µg/mL (≈ 0.00251 µM) with P388; 0.00074 µg/mL (≈ 0.00155 µM) with A549; 0.0023 µg/mL (≈ 0.00481 µM) in the assay with KB; 0.00084 µg/mL (≈ 0.00176 µM) in the assay on HL-60; 0.00084 µg/mL (≈ 0.00176 µM) in the assay on HT-29.

Values taken from ChEMBL document CHEMBL1150226, “Cytotoxic constituents from leaves of Aglaia elliptifolia” (2001).
